# Reference: ChEMBL document CHEMBL3611968, “Reengineered tricyclic anti-cancer agents” (Bioorg Med Chem, 2015)
# Active and inactive are the calls of the source. The rule behind the calls is not given here.
# Columns and labels:
# [1] = Cmax in mouse at 25 mg/kg, po; assay type: ADME, organism-based; set-up: dose 25 mg/kg, route oral; details: in vivo
# [2] = target: Sodium-dependent serotonin transporter (Homo sapiens) (UniProt P31645); test: Displacement of [3H]-imipramine from serotonin transporter (unknown origin) at 0.1 to 10 mM relative to control
# How it was run: (§1)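 Competitive antagonist radioligand binding at monoamine transporters. Serotonin transporter is labelled with [³H]imipramine and norepinephrine transporter with [³H]nisoxetine. The compound was tested at three concentrations, and binding is expressed as percent inhibition of specific radioligand binding. Each value is the mean of two independent determinations.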
# [3] = tested on: NCI-H1650; test: Cytotoxicity against human NCI-H1650 cells assessed as growth inhibition after 48 hrs by MTT assay; assay type: functional; details: NCI-H1650, 48 h
# How it was run: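 H1650 cells were exposed to drug for 48 h at five concentrations bracketing 1–40 μM in 10 μM steps, with MTT read-out. GI50 is given only where the data form a sigmoidal dose response.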
# [4] = target: Sodium-dependent noradrenaline transporter (Homo sapiens) (UniProt P23975); test: Displacement of [3H]-nisoxetine from norepinephrine transporter (unknown origin) at 1 to 10 mM; how it was run: as §1
# [5] = tested on: NCI-H1650; test: Induction of apoptosis in human NCI-H1650 cells by Annexin V staining in presence of pan caspase inhibition Z-VAD; assay type: functional, cell-based
# [6] = target: Histamine H2 receptor (Homo sapiens) (UniProt P25021); test: Displacement of [125I]-APT from histamine H2 receptor (unknown origin) at […]
# [7] = tested on: NCI-H1650; test: Induction of apoptosis in human NCI-H1650 cells by Annexin V staining; assay type: functional, cell-based
# [8] = target: Histamine H1 receptor (Homo sapiens) (UniProt P35367); test: Displacement of [3H]-pyrilamine from histamine H1 receptor (unknown origin) at […]
# [9] = AUCinfinity in mouse at 100 mg/kg, ip administered through DMSO; assay type: ADME, organism-based; set-up: dose 100 mg/kg, time infinity, route intraperitoneal; details: in vivo
# [10] = Tmax in mouse at 25 mg/kg, ip; assay type: ADME, organism-based; details: in vivo
# [11] = AUCinfinity in mouse at 1 mg/kg, iv; assay type: ADME, organism-based; set-up: dose 1 mg/kg, time infinity, route intravenous; details: in vivo
# [12] = Cmax in mouse at 25 mg/kg, ip; assay type: ADME, organism-based; set-up: dose 25 mg/kg, route intraperitoneal; details: in vivo
# [13] = Cmax in mouse at 100 mg/kg, po; assay type: ADME, organism-based; set-up: dose 100 mg/kg, route oral; details: in vivo
# [14] = Cmax in mouse at 100 mg/kg, ip administered through DMSO; assay type: ADME, organism-based; set-up: dose 100 mg/kg, route intraperitoneal; details: in vivo
# [15] = AUCinfinity in mouse at 25 mg/kg, ip; assay type: ADME, organism-based; set-up: dose 25 mg/kg, time infinity, route intraperitoneal; details: in vivo
# [16] = Tmax in mouse at 25 mg/kg, po; assay type: ADME, organism-based; details: in vivo
# [17] = species on record: Homo sapiens; test: Displacement of [3H]-glibencamide from K (ATP) channel (unknown origin) at […]
# [18] = AUClast in mouse at 100 mg/kg, ip administered through DMSO; assay type: ADME, organism-based; details: in vivo
# [19] = Volume of distribution at steady state in mouse at 1 mg/kg, iv; assay type: ADME, organism-based; details: in vivo, read-out: Vdss
# [20] = AUClast in mouse at 100 mg/kg, po; assay type: ADME, organism-based; details: in vivo
# [21] = AUClast in mouse at 100 mg/kg, ip administered through DMA/solutol/water; assay type: ADME, organism-based; details: in vivo
# [22] = Bioavailability in mouse at 100 mg/kg, ip administered through DMSO; assay type: ADME, organism-based; details: in vivo
# [23] = AUCinfinity in mouse at 25 mg/kg, po; assay type: ADME, organism-based; set-up: dose 25 mg/kg, route oral, time infinity; details: in vivo
# [24] = tested on: NCI-H1650; test: Cell cycle arrest in human NCI-H1650 cells assessed as accumulation at sub-G1 phase at 1 to 40 uM by propidium iodide staining-based flow cytometric analysis; assay type: functional
# [25] = Bioavailability in mouse at 100 mg/kg, ip administered through DMA/solutol/water; assay type: ADME, organism-based; details: in vivo
# [26] = AUCinfinity in mouse at 100 mg/kg, ip administered through DMA/solutol/water; assay type: ADME, organism-based; set-up: dose 100 mg/kg, route intraperitoneal, time infinity; details: in vivo
# [27] = target: RAC-alpha serine/threonine-protein kinase (Homo sapiens) (UniProt P31749); test: Inhibition of AKT phosphorylation in human NCI-H1650 cells at 20 to 40 uM after 12 hrs by Western blot analysis; assay type: cell-based
# [28] = Tmax in mouse at 100 mg/kg, ip administered through DMSO; assay type: ADME, organism-based; details: in vivo
# [29] = AUClast in mouse at 25 mg/kg, ip; assay type: ADME, organism-based; details: in vivo
# [30] = Bioavailability in mouse at 25 mg/kg, ip; assay type: ADME, organism-based; details: in vivo
# [31] = Oral bioavailability in mouse at 25 mg/kg; assay type: ADME, organism-based; details: in vivo
# [32] = Tmax in mouse at 100 mg/kg, po; assay type: ADME, organism-based; details: in vivo
# [33] = AUClast in mouse at 1 mg/kg, iv; assay type: ADME, organism-based; details: in vivo
# [34] = target: Sodium-dependent dopamine transporter (Homo sapiens) (UniProt Q01959); test: Displacement of [3H]-BTCP from dopamine transporter (unknown origin) at 1 to 10 mM
# How it was run: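 Dopamine transporter antagonist radioligand binding used [3H]BTCP, tested at 0.1, 1.0 and 10 mM, as percent inhibition. Each value is the average of two independent determinations.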
# [35] = Half life in mouse at 1 mg/kg, iv; assay type: ADME, organism-based; details: in vivo
# [36] = tested on: Voltage-gated potassium channel; test: Displacement of [125-I]-dendrotoxin from Kv channel (unknown origin) at 0.1 to 10 mM; assay type: protein assay; details: human
# [37] = species on record: Homo sapiens; test: Displacement of [125-I]-apamin from SKCa channel (unknown origin) at 0.1 to 10 mM
# [38] = target: Sodium channel protein type 5 subunit alpha (Homo sapiens, UniProt Q14524); test: Inhibition of Nav1.5 channel (unknown origin) expressed in HEK293 cells at […] by patch clamp assay; assay type: cell-based
# [39] = Cmax in mouse at 100 mg/kg, ip administered through DMA/solutol/water; assay type: ADME, organism-based; set-up: dose 100 mg/kg, route intraperitoneal; details: in vivo
# [40] = species on record: Homo sapiens; test: Displacement of [3H]-D888 from L-type Ca2+ channel verapamil site (unknown origin) at […]
# [41] = tested on: NCI-H1650; test: Inhibition of ERK phosphorylation in human NCI-H1650 cells at 20 to 40 uM after 12 hrs by Western blot analysis; assay type: cell-based
# [42] = target: T1, Muscarinic acetylcholine receptor M2 (Homo sapiens) (UniProt P08172); test: Displacement of [3H]-AF-DX384 from muscarinic acetylcholine M2 receptor (unknown origin) at […]
# T1 sequence (whole entry): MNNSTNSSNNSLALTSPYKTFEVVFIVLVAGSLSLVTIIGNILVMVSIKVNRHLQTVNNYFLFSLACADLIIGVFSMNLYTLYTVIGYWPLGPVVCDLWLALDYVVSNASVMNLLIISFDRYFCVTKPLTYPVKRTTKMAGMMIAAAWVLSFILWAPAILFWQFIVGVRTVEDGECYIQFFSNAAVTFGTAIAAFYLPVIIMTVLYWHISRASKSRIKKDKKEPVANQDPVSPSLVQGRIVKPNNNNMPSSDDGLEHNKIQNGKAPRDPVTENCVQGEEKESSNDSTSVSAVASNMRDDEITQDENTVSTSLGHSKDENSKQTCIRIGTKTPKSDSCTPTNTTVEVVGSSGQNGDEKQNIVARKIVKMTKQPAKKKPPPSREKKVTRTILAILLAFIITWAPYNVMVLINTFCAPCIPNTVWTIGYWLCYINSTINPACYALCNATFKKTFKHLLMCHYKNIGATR
# [43] = species on record: Homo sapiens; test: Displacement of [3H]-nitrendipine from L-type Ca2+ channel dihydropyridine site (unknown origin) at […]
# [44] = AUClast in mouse at 25 mg/kg, po; assay type: ADME, organism-based; details: in vivo
# [45] = target: Voltage-gated inwardly rectifying potassium channel KCNH2 (Homo sapiens, UniProt Q12809); test: Displacement of [3H]-astemizole from human ERG at […]
# [46] = species on record: Homo sapiens; test: Displacement of [3H]-diltiazem from L-type Ca2+ channel diltiazem site (unknown origin) at […]
# [47] = Oral bioavailability in mouse at 100 mg/kg; assay type: ADME, organism-based; details: in vivo
# [48] = Clearance in mouse at 1 mg/kg, iv; assay type: ADME, organism-based; details: in vivo
# [49] = Tmax in mouse at 100 mg/kg, ip administered through DMA/solutol/water; assay type: ADME, organism-based; details: in vivo
# [50] = tested on: NCI-H1650; test: Antitumor activity against human NCI-H1650 cells xenografted in BALB/c nu/nu mouse assessed as change in tumor volume at 100 mg/kg, ip administered every other day for 3 weeks (reference value: 3.46 +/- 0.95); assay type: functional
# How it was run: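 H1650 tumours were grown in mice. The 100 mg/kg treated group (n = 9) was compared with vehicle controls (n = 7) on mean fold change in tumour volume, using Student's t test.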
# [51] = AUCinfinity in mouse at 100 mg/kg, po; assay type: ADME, organism-based; set-up: dose 100 mg/kg, route oral, time infinity; details: in vivo
# Histamine H2 receptor (Homo sapiens), sequence (P25021 whole entry): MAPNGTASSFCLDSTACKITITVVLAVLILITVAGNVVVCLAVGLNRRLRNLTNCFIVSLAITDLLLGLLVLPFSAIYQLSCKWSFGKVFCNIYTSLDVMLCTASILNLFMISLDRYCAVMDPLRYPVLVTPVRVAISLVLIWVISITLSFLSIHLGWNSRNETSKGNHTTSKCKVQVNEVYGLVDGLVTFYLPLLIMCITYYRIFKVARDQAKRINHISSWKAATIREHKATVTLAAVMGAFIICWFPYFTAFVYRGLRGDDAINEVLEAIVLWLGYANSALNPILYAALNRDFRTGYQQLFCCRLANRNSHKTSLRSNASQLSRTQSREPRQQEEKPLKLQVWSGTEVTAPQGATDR
# RAC-alpha serine/threonine-protein kinase (Homo sapiens), sequence (P31749 whole entry): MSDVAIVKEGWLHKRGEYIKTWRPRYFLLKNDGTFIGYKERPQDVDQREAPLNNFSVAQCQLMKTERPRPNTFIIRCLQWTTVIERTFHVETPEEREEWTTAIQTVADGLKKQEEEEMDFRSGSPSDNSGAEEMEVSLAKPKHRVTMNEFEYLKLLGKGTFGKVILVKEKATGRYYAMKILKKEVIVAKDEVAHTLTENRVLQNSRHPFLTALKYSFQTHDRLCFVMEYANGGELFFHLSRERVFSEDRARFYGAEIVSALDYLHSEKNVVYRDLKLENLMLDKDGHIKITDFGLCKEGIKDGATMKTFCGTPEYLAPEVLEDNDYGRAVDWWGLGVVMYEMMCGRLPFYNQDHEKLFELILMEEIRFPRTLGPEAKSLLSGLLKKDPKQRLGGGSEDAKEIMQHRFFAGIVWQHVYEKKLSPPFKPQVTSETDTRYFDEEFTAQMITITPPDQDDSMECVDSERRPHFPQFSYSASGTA
# Sodium-dependent dopamine transporter (Homo sapiens), sequence (Q01959 whole entry): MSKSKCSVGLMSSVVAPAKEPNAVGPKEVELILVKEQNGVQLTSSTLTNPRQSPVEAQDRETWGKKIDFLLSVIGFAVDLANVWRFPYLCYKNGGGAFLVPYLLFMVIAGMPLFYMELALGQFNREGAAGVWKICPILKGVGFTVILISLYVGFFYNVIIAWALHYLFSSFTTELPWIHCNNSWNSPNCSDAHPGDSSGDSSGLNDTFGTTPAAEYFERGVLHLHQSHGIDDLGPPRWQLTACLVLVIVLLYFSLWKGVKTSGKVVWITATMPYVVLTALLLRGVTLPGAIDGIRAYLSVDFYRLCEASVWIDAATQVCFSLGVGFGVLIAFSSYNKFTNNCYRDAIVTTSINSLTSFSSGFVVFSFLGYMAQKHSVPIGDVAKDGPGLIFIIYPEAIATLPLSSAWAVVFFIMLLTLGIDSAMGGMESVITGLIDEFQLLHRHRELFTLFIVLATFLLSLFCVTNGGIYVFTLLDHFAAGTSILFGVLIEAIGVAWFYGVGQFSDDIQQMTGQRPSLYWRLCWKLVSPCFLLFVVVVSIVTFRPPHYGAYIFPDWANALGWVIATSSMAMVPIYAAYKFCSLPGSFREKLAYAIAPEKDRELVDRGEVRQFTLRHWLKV
# Sodium channel protein type 5 subunit alpha, sequence (Q14524 whole entry): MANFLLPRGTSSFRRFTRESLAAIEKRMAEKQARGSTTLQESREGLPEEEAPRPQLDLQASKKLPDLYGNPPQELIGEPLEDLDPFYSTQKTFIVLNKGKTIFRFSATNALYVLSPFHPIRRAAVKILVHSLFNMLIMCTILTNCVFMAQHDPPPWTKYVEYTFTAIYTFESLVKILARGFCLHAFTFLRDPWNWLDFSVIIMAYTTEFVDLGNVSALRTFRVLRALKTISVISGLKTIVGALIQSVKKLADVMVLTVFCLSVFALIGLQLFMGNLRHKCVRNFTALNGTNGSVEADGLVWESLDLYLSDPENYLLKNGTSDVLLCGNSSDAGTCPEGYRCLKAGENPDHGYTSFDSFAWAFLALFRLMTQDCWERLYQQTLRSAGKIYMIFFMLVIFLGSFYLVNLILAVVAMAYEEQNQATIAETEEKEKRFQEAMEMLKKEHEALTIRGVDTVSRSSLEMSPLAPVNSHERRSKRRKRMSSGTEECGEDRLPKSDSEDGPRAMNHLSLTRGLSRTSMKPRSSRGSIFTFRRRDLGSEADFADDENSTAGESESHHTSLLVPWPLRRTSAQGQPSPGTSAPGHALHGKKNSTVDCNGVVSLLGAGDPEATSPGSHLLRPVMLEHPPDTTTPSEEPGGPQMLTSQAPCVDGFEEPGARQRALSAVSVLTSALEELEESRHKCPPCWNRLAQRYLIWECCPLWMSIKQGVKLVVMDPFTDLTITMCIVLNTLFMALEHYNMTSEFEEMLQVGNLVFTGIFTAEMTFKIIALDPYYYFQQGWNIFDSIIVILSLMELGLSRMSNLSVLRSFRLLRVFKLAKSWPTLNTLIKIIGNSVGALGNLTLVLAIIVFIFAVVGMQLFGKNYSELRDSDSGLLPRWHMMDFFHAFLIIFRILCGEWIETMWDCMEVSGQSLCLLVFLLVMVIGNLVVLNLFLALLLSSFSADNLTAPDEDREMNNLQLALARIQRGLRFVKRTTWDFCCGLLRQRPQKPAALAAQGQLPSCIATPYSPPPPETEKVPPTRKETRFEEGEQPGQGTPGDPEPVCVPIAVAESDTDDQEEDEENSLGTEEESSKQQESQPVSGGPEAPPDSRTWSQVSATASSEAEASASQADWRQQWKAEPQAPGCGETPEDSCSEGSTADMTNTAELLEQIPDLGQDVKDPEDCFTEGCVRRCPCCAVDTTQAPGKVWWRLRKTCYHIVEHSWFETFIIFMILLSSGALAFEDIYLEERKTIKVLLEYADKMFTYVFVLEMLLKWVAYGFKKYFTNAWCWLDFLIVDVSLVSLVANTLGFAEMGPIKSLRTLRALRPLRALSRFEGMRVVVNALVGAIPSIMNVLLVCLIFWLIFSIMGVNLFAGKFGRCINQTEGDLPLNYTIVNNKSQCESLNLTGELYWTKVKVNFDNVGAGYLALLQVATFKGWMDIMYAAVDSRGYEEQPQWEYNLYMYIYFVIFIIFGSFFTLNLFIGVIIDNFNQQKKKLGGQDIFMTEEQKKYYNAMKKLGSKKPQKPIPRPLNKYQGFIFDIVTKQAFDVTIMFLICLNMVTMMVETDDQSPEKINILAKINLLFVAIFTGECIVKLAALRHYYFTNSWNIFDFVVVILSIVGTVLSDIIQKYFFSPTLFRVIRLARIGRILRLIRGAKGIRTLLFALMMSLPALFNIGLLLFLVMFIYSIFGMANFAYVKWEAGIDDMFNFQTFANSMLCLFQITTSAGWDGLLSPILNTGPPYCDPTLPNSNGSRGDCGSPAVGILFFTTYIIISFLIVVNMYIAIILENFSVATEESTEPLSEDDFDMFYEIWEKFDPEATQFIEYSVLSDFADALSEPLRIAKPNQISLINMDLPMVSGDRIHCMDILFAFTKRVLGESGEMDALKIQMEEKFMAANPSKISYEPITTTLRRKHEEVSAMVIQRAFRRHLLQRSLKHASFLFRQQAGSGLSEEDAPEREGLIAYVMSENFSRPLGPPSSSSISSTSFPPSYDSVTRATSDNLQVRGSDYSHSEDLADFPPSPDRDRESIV
# Histamine H1 receptor (Homo sapiens), sequence (P35367 whole entry): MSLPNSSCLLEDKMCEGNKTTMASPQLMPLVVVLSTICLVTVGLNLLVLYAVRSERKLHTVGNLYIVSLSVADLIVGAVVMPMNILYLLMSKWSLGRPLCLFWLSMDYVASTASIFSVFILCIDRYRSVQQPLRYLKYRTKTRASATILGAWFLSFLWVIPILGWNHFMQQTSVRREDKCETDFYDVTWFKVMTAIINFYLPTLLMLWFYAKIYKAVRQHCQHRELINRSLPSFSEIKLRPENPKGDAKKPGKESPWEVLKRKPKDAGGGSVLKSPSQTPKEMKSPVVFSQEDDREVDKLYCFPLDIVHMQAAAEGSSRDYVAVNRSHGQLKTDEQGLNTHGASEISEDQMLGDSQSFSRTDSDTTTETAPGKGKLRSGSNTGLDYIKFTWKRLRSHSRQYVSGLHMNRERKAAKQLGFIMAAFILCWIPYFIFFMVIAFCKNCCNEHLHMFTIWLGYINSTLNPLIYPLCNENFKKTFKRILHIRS
# Sodium-dependent serotonin transporter (Homo sapiens), sequence (P31645 whole entry, looked up): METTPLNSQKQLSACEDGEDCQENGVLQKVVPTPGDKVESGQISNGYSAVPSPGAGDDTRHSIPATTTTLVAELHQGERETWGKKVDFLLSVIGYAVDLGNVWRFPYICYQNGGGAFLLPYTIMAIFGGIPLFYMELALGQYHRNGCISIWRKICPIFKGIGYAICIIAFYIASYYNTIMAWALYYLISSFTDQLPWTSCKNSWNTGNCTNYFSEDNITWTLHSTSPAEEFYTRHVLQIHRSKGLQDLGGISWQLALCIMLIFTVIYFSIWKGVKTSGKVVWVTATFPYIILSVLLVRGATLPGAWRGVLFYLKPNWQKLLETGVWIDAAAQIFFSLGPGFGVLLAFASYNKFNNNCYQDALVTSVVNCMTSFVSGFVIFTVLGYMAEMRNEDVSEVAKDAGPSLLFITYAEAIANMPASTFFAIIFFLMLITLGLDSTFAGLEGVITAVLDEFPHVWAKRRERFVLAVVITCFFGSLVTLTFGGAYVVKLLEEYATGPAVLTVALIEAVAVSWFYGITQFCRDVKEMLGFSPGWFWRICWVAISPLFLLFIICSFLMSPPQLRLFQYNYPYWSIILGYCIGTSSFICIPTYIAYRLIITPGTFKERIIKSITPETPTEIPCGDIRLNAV
compound,measurement,setting,value
O=S(=O)(NCCCN1c2ccccc2CCc2ccc(Cl)cc21)c1ccc(OC(F)(F)F)cc1,Cmax,[1],476 ng/mL
same,inhibition,[2],< 5%
same,GI50,[3],12.6 µM
same,inhibition,[4],Active
same,Activity,[5],inactive
same,inhibition,[6],inactive
same,Activity,[7],Active
same,inhibition,[8],inactive
same,AUC(0-inf),[9],40700 ng·h/mL
same,Tmax,[10],1 h
same,AUC(0-inf),[11],399 ng·h/mL
same,Cmax,[12],754 ng/mL
same,Cmax,[13],1940 ng/mL
same,Cmax,[14],3100 ng/mL
same,AUC(0-inf),[15],3680 ng·h/mL
same,Tmax,[16],1 h
same,inhibition,[17],inactive
same,AUC(0-t),[18],38800 ng·h/mL
same,Vd,[19],1.31 L/kg
same,AUC(0-t),[20],6790 ng·h/mL
same,AUC(0-t),[21],12800 ng·h/mL
same,bioavailability,[22],100%
same,AUC(0-inf),[23],1430 ng·h/mL
same,Activity,[24],Active
same,bioavailability,[25],34%
same,AUC(0-inf),[26],14100 ng·h/mL
same,inhibition,[27],Active
same,Tmax,[28],4 h
same,AUC(0-t),[29],3570 ng·h/mL
same,bioavailability,[30],38%
same,bioavailability,[31],15%
same,Tmax,[32],2 h
same,AUC(0-t),[33],375 ng·h/mL
same,inhibition,[34],Active
same,half-life,[35],0.61 h
same,inhibition (INH),[36],Not Active
same,inhibition,[37],inactive
same,inhibition (INH),[38],Not Active
same,Cmax,[39],2350 ng/mL
same,inhibition,[40],inactive
same,inhibition,[41],Active
same,inhibition,[42],inactive
same,inhibition,[43],inactive
same,AUC(0-t),[44],1380 ng·h/mL
same,inhibition (INH),[45],Not Active
same,inhibition,[46],inactive
same,bioavailability,[47],18%
same,clearance,[48],42 mL/min/kg
same,Tmax,[49],2 h
same,fold change (FC),[50],1.49
same,AUC(0-inf),[51],7210 ng·h/mL
